Experimental data reported in ChEMBL document CHEMBL1671809, “Discovery of phosphoric acid mono-{2-[(E/Z)-4-(3,3-dimethyl-butyrylamino)-3,5-difluoro-benzoylimino]-thiazol-3-ylmethyl} ester (Lu AA47070): a phosphonooxymethylene prodrug of a potent and selective hA(2A) receptor antagonist” (J Med Chem, 2011).

Legend:
Adenosine receptor A2a [1] = target: T1, Adenosine receptor A2a (Homo sapiens, UniProt P29274); experiment: Displacement of [3H]-ZM241385 from human adenosine A2A receptor expressed in high five cells after 30 mins by scintillation counting
T1 sequence (P29274 whole entry): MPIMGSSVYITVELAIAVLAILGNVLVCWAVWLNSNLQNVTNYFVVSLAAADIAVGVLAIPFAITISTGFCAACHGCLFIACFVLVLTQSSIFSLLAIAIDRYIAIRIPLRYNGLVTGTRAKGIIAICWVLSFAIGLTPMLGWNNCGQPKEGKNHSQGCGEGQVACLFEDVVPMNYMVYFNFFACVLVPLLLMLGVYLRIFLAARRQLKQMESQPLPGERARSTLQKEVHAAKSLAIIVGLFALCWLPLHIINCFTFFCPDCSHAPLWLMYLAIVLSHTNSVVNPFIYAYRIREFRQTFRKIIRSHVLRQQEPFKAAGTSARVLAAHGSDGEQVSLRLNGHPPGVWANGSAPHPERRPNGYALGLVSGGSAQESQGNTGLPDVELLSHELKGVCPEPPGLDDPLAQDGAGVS

Adenosine receptor A1 = target: T2, Adenosine receptor A1 (Homo sapiens, UniProt P30542); experiment: Displacement of [3H]-DPCPX from human adenosine A1 receptor expressed in CHO cells after 30 mins by scintillation counting; assay type: cell-based
T2 sequence (P30542 whole entry): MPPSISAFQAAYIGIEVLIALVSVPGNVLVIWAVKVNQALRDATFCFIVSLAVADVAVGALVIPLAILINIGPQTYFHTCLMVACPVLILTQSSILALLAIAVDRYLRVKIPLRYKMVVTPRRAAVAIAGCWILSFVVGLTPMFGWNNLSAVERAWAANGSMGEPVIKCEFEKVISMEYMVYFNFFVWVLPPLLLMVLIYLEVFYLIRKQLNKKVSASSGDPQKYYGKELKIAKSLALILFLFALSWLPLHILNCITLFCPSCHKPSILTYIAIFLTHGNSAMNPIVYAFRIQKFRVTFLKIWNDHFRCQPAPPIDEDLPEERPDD
Method in brief: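 CHO-hA1 membranes at 10.8 μg protein/well, pretreated with adenosine deaminase (2 U/mL, 30 min, 37 C), were incubated with 1 nM [3H]-DPCPX in 50 mM Tris/HCl pH 7.4 for 30 min at 25 C across 10 compound concentrations. Filtration on PEI-soaked GF/B, scintillation counting. Nonspecific binding by CGS15943. Ki by Cheng-Prusoff. Means of ≥2 determinations.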

Homo sapiens = organism: Homo sapiens; experiment: Selectivity ratio of Ki for human adenosine A1 receptor to Ki for human adenosine A2A receptor
Cytochrome P450 1A2 = target: T3, Cytochrome P450 1A2 (Homo sapiens, UniProt P05177); experiment: Inhibition of recombinant CYP1A2 after 28 mins; assay type: ADME
T3 sequence (P05177 whole entry): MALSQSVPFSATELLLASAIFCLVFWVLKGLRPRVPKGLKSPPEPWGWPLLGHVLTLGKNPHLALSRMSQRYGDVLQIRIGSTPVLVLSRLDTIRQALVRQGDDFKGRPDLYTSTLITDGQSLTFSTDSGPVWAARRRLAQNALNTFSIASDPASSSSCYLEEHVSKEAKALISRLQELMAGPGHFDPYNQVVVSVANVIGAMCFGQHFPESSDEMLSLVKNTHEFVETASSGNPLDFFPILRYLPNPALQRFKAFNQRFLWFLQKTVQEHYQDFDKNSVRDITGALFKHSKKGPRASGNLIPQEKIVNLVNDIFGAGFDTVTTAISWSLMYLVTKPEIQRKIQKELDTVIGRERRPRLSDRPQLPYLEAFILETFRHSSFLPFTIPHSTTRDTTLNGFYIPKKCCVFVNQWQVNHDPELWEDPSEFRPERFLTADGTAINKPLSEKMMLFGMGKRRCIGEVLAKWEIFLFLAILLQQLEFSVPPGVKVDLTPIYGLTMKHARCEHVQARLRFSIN
Method in brief: (§1)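 Recombinant CYP supersomes incubated in phosphate buffer with eight compound concentrations (40-0.02 μM) and fluorogenic substrates. CYP1A2: 7-ethoxy-3-cyanocoumarin 10 μM, 28 min. CYP2C19: same substrate 50 μM, 45 min. CYP2D6: AMMC 3 μM, 45 min. CYP3A4: resorufin benzyl ether 100 μM, 30 min. Fluorescent metabolite read; IC50 relative to uninhibited controls.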

Cytochrome P450 2C19 = Cytochrome P450 2C19 (Homo sapiens, UniProt P33261); experiment: Inhibition of recombinant CYP2C19 after 45 mins; assay type: ADME; method in brief: as §1
Sequence of Cytochrome P450 2C19 (P33261 whole entry): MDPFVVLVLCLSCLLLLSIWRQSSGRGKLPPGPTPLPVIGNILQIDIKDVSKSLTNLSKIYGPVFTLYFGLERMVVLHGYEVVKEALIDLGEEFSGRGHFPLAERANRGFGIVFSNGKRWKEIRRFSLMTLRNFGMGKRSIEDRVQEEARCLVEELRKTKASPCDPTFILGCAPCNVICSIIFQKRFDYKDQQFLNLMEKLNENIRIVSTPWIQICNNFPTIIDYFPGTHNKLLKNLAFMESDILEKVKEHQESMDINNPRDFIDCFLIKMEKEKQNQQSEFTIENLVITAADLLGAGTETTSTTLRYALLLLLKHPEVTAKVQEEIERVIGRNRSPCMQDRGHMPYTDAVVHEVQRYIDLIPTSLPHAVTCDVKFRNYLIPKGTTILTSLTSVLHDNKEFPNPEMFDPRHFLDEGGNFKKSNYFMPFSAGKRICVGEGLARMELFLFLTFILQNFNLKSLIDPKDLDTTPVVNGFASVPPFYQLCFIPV

Cytochrome P450 2D6 = Cytochrome P450 2D6 (Homo sapiens, UniProt P10635); experiment: Inhibition of recombinant CYP2D6 after 45 mins; assay type: ADME; method in brief: as §1
Sequence of Cytochrome P450 2D6 (P10635 whole entry): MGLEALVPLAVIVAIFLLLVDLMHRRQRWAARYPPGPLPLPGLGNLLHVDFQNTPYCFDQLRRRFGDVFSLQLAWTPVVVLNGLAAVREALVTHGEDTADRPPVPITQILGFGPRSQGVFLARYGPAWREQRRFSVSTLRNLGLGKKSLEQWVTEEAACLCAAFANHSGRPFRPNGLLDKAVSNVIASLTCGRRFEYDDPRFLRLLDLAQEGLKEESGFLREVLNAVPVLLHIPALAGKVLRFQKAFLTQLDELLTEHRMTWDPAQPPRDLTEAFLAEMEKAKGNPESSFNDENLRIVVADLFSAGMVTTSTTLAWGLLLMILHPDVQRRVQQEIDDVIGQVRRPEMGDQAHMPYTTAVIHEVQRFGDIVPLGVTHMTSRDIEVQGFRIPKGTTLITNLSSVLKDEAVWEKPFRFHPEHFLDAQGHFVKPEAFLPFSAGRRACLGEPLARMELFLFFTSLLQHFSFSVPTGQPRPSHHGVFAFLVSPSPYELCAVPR

Mus musculus = experiment: Reversal of haloperidol-induced hypolocomotion in po dosed NMRI mouse administered 30 mins before haloperidol challenge measured for 20 mins; assay type: functional
Method in brief: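 Male NMRI mice (n = 8/group) were given compound po in 25% cremophor/saline, then haloperidol 0.63 mg/kg sc 30 min later. After 15 min they went into photocell activity boxes, and locomotion was recorded for 20 min. ED50 by sigmoidal fit with top 100 and bottom 0.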

[2] = target: T4, Adenosine receptor A1 (Homo sapiens) (UniProt P30542); experiment: Displacement of [3H]-DPCPX from human adenosine A1 receptor expressed in CHO cells at 2000 nM after 30 mins by scintillation counting
T4 sequence (whole entry): T2 sequence (P30542 whole entry)

Caco-2 = experiment: Efflux ratio of permeability from basolateral to apical over apical to basolateral side in human Caco2 cells after 21 to 28 days by LC-MS/MS analysis
[3] = target: T4, Adenosine receptor A1 (Homo sapiens); experiment: Displacement of [3H]-DPCPX from human adenosine A1 receptor expressed in CHO cells at 10 uM after 30 mins by scintillation counting; assay type: cell-based
Liver microsomes [4] = experiment: Intrinsic clearance in human liver microsomes at 1 uM after 60 mins by LC-MS/MS analysis; assay type: ADME, Microsome; conditions: 1 h
Method in brief: (§2)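 Compound at 1 μM with human or rat liver microsomes (0.5 mg protein/mL) plus NADPH at 37 C. Samples at 0, 5, 15, 30 and 60 min, quenched with acetonitrile, analysed by LC-MS/MS.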

Liver microsomes [5] = experiment: Intrinsic clearance in rat liver microsomes at 1 uM after 60 mins by LC-MS/MS analysis; assay type: ADME, Microsome; conditions: 1 h; method in brief: as §2
Cytochrome P450 2C9 = Cytochrome P450 2C9 (Homo sapiens, UniProt P11712); experiment: Inhibition of recombinant CYP2C9 after 45 mins; assay type: ADME
Sequence of Cytochrome P450 2C9 (P11712 whole entry): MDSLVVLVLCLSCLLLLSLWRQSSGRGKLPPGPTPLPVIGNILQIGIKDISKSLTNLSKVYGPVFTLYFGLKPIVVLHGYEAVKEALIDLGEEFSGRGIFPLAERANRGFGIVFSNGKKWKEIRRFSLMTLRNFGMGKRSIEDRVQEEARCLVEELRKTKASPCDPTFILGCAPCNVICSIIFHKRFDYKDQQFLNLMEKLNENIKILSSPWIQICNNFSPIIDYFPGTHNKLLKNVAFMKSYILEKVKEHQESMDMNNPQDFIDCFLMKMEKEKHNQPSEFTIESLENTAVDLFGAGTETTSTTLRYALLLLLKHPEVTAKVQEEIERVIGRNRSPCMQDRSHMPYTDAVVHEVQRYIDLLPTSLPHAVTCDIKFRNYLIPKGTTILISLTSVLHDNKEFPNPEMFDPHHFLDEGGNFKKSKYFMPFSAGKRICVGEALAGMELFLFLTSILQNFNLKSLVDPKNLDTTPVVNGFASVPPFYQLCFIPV

Cytochrome P450 3A4 = Cytochrome P450 3A4 (Homo sapiens, UniProt P08684); experiment: Inhibition of recombinant CYP3A4 after 30 mins; assay type: ADME
Sequence of Cytochrome P450 3A4 (P08684 whole entry): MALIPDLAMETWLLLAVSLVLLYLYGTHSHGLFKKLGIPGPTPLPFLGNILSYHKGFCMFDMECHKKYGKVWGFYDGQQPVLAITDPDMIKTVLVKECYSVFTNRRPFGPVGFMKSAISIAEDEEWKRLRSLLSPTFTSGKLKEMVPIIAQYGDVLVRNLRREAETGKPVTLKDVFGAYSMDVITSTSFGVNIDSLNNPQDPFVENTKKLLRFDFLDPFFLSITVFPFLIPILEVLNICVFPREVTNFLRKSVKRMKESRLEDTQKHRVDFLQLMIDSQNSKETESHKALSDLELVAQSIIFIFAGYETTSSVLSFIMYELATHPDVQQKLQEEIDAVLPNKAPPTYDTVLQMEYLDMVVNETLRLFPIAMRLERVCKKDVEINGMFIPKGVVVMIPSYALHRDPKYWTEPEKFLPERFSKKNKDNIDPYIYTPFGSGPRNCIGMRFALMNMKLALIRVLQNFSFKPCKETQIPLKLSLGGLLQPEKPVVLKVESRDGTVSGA
Method in brief: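 Recombinant CYP supersomes incubated in phosphate buffer with eight compound concentrations (40-0.02 μM) and fluorogenic substrates. CYP3A4: resorufin benzyl ether 100 μM, 30 min. Fluorescent metabolite read; IC50 relative to uninhibited controls.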

Adenosine receptor A2a [6] = target: T1, Adenosine receptor A2a; experiment: Displacement of [3H]-ZM241385 from human adenosine A2A receptor expressed in high five cells at 10 uM after 30 mins by scintillation counting
Method in brief: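 hA2A membranes from baculovirus-infected High Five cells (harvested 72 h), pretreated with adenosine deaminase 2 U/mL for 30 min at 37 C. Membranes at 10.6 μg protein/well were incubated with 1 nM [3H]-ZM241385 in 50 mM Tris/HCl pH 7.4 for 30 min at 25 C. GF/B filtration, scintillation counting. Nonspecific binding by CGS15943. Percent displacement at 10 μM.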

Molecule `COc1cc(C(=O)Nc2nccs2)ccc1NC(=O)CC(C)(C)C` has a Ki (Adenosine receptor A2a [1]) of 17 nM, a Ki (Adenosine receptor A1) of 340 nM and a Ratio Ki (Homo sapiens) of 20.

For `COCCOc1ccc(N2CCN(CCn3ncc4c3nc(N)n3nc(-c5ccco5)nc43)CC2)cc1` [PRELADENANT], the IC50 (Cytochrome P450 1A2) was greater than 40000 nM, the IC50 (Cytochrome P450 2C19) was greater than 40000 nM and the IC50 (Cytochrome P450 2D6) was greater than 40000 nM. The ED50 (Mus musculus) was 0.4 mg/kg, the inhibition [2] was 30% and the Ratio (Caco-2) was 1.1.

In the case of `CC(C)C(=O)Nc1ccc(C(=O)Nc2nccs2)cc1`, the Ki (Adenosine receptor A2a [1]) is reported as 300 nM.

Molecule `CC(C)(C)CC(=O)Nc1ccc(C(=O)Nc2nccs2)cc1F` has a Ki (Adenosine receptor A2a [1]) of 9.2 nM, a Ki (Adenosine receptor A1) of 650 nM and a Ratio Ki (Homo sapiens) of 71.

For `CC(C)CC(=O)Nc1ccc(C(=O)Nc2nccs2)cc1`, the Ki (Adenosine receptor A2a [1]) was 90 nM, the inhibition [3] was 64% and the CL (Liver microsomes [4]) was 1.6 L/min. It also gave a CL (Liver microsomes [5]) of 12 mL/min, an IC50 (Cytochrome P450 1A2) greater than 40000 nM and an IC50 (Cytochrome P450 2C9) greater than 40000 nM. The IC50 (Cytochrome P450 2C19) was greater than 40000 nM, the IC50 (Cytochrome P450 2D6) was greater than 40000 nM and the IC50 (Cytochrome P450 3A4) was greater than 40000 nM. It also gave a Ratio (Caco-2) of 0.7.

With `Cc1cc(C(=O)Nc2nccs2)cc(Cl)c1NC(=O)CC(C)(C)C` the Ki (Adenosine receptor A2a [1]) was 32 nM, the Ki (Adenosine receptor A1) was 580 nM and the Ratio Ki (Homo sapiens) was 18.

With `CC(C)(C)CC(=O)Nc1ccc(C(=O)Nc2nccs2)c(Cl)c1` the Ki (Adenosine receptor A2a [1]) was 180 nM and the inhibition [3] was 14%.

With `Cc1cnc(NC(=O)c2ccc(NC(=O)CC(C)(C)C)cc2)s1` the Ki (Adenosine receptor A2a [1]) was 120 nM and the Ki (Adenosine receptor A1) was 1100 nM.

With `CCC(=O)Nc1ccc(C(=O)Nc2nccs2)cc1` the Ki (Adenosine receptor A2a [1]) was 890 nM and the inhibition [3] was 31%.

`CCCCC(=O)Nc1ccc(C(=O)Nc2nccs2)cc1` showed a Ki (Adenosine receptor A2a [1]) of 190 nM, an inhibition [3] of 69% and a CL (Liver microsomes [4]) of 2.3 L/min. The CL (Liver microsomes [5]) was 54 mL/min, the IC50 (Cytochrome P450 1A2) was greater than 40000 nM and the IC50 (Cytochrome P450 2C9) was 40000 nM. For the same molecule, the IC50 (Cytochrome P450 2C19) was greater than 40000 nM, the IC50 (Cytochrome P450 2D6) was greater than 40000 nM and the IC50 (Cytochrome P450 3A4) was greater than 40000 nM. It also gave a Ratio (Caco-2) of 0.7.

Work on `CC(C)(C)CC(=O)Nc1ccc(C(=O)Nc2nccs2)cc1Cl` yielded a Ki (Adenosine receptor A2a [1]) of 22 nM, a Ki (Adenosine receptor A1) of 210 nM and a Ratio Ki (Homo sapiens) of 10.

With `CC(C)(C)CNC(=O)c1ccc(NC(=O)c2nccs2)cc1` the inhibition (Adenosine receptor A2a [6]) was 0%.

With `Cc1cc(C(=O)Nc2nccs2)ccc1NC(=O)CC(C)(C)C` the Ki (Adenosine receptor A2a [1]) was 19 nM, the Ki (Adenosine receptor A1) was 460 nM and the Ratio Ki (Homo sapiens) was 24.
